Assay results: ChEMBL document CHEMBL1166006, “Bacterial transferase MraY inhibitors: synthesis and biological evaluation” (Bioorg Med Chem, 2010)
Activity calls are given as the source filed them. The rule behind the calls is not given here.

Key:
Escherichia coli = assay: Inhibition of Escherichia coli MurG at 1 mM after 30 mins
Method in brief: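 MurG from E. coli was assayed in final 200 mM Tris–HCl pH 7.5, 10 mM MgCl₂, UDP-[¹⁴C]GlcNAc, lipid I analogue and 35% (v/v) DMSO. The reaction ran 30 min at 37 °C and was stopped by boiling 3 min, then lyophilised. The residue was taken up in 2-propanol/ammonium hydroxide/water (6:3:1), which was also the chromatography mobile phase. Radioactive spots were quantified by scanner.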

[1] = target: T1, Phospho-N-acetylmuramoyl-pentapeptide-transferase (Bacillus subtilis (strain 168)) (UniProt Q03521); assay: Inhibition of Bacillus subtilis transferase MraY assessed as residual activity at 2 mM after 30 mins
T1 sequence (whole entry): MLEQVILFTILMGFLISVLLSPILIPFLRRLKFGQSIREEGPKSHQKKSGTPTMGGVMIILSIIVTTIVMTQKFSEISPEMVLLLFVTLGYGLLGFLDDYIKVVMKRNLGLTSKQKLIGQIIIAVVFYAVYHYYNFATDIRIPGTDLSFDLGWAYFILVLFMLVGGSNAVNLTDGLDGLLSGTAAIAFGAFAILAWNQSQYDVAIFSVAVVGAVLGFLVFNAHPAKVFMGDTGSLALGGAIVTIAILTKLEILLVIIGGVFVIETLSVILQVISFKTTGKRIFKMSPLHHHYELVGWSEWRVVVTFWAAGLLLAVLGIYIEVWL
Method in brief: (§1)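 Enzyme addition started the reaction, which ran 30 min at 37 °C and was stopped by 1 min at 100 °C. Radioactive spots were quantified by scanner. Residual activity (screen at 2 mM) and IC₅₀ were calculated against an inhibitor-free control; mean of triplicates.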

[2] = target: T2, Phospho-N-acetylmuramoyl-pentapeptide-transferase (Bacillus subtilis (strain 168), UniProt Q03521); assay: Inhibition of Bacillus subtilis transferase MraY after 30 mins; method in brief: as §1
T2 sequence (Q03521 whole entry): T1 sequence (whole entry)

Structure (SMILES)	inhibition (Escherichia coli)	Activity [1] [%]	IC50 [2] [µM]
N=C(N)NC[C@H]1O[C@@H](OC[C@H]2O[C@@H](Cn3ccc(=O)[nH]c3=O)[C@@H](O)[C@@H]2O)[C@H](O)[C@@H]1O	inactive		1790
NC[C@H]1O[C@@H](OC[C@H]2O[C@@H](Cn3ccc(=O)[nH]c3=O)[C@@H](O)[C@@H]2O)[C@H](O)[C@@H]1O	inactive		580
N=C(N)NCc1cn(C[C@H]2O[C@@H](OC[C@H]3O[C@@H](Cn4ccc(=O)[nH]c4=O)[C@@H](O)[C@@H]3O)[C@H](O)[C@@H]2O)nn1	inactive		600
NCc1cn(C[C@H]2O[C@@H](OC[C@H]3O[C@@H](Cn4ccc(=O)[nH]c4=O)[C@@H](O)[C@@H]3O)[C@H](O)[C@@H]2O)nn1	inactive		595

Continued, values first:

inhibition (Escherichia coli)	Activity [1] [%]	IC50 [2] [µM]	Structure (SMILES)
inactive	61		O=C(NC[C@H]1O[C@@H](OC[C@H]2O[C@@H](Cn3ccc(=O)[nH]c3=O)[C@@H](O)[C@@H]2O)[C@H](O)[C@@H]1O)[C@@H]1CCCN1
inactive		820	O=C(NCc1cn(C[C@H]2O[C@@H](OC[C@H]3O[C@@H](Cn4ccc(=O)[nH]c4=O)[C@@H](O)[C@@H]3O)[C@H](O)[C@@H]2O)nn1)[C@@H]1CCCN1
